In ChEMBL document CHEMBL4665652, “Discovery of novel quinoline sulphonamide derivatives as potent, selective and orally active RORγ inverse agonists” (Bioorg Med Chem Lett, 2019):

What was measured:
Mus musculus [1] = assay: Immunosuppressive activity in PLP (139 to 151 residues)-induced experimental autoimmune encephalomyelitis mouse model assessed as incidence of disease at 30 mg/kg, po administered bid starting from immunization relative to control; assay type: functional
How it was run: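 EAE induced in mice by immunization with proteolipid protein peptide PLP139-151; ascending paralysis develops 10–12 days post-immunization. Compound dosed orally b.i.d. starting from immunization. Disease onset/incidence scored relative to control.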

Mus musculus [2] = assay: (§1) In vivo inverse agonist activity at RORgamma in po dosed MOG(35-55) peptide/PTX-induced mechanistic C57BL/6 mouse model assessed as anti-CD3 induced IL-17F level in serum dosed for 5 days during MOG/PTX priming and followed by 45 mins prior to anti-CD3 challenge and measured after 2 hrs relative to control; assay type: functional, organism-based; settings: dose mg/kg 10-100, time 5.0 day
How it was run: (§2)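 Mice immunized with mouse MOG35-55 peptide plus pertussis toxin. After 5 days, compound given orally as a suspension in methylcellulose 400cp + 1% poloxamer, 45 min before an anti-CD3 challenge. Circulating cytokines measured 2 h later. Comparison vs vehicle by Dunnett post test.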

[3] = as §1, with “in” for “in po dosed”, “TNFalpha” for “IL-17F”, “serum at 30 mg/kg, po” for “serum”; assay type: functional; settings: time 5 day; how it was run: as §2
CYP3A4 = CYP3A4 (Homo sapiens, UniProt P08684); assay: Inhibition of CYP3A4 (unknown origin) at 1 uM relative to control; assay type: ADME
[4] = Cmax in mouse at 100 mg/kg, po; assay type: ADME, organism-based; design: route oral, dose 100 mg/kg; settings: in vivo
How it was run: (§3)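 Oral ascending-dose PK in mice at 100 mg/kg (ratios against 10 mg/kg), given as a suspension in 1% methylcellulose 400cp + 0.1% Poloxamer. Cmax, AUClast and t1/2 come from plasma profiles.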

[5] = Ratio of Cmax in mouse at 100 mg/kg, po to Cmax in mouse at 10 mg/kg, po; assay type: ADME, organism-based; settings: in vivo; how it was run: as §3
[6] = as §1, with “in” for “in po dosed”, “IL-22” for “IL-17F”, “serum at 10 mg/kg, po” for “serum”; assay type: functional; settings: time 5 day; how it was run: as §2

Chain of CYP3A4 (P08684 whole entry): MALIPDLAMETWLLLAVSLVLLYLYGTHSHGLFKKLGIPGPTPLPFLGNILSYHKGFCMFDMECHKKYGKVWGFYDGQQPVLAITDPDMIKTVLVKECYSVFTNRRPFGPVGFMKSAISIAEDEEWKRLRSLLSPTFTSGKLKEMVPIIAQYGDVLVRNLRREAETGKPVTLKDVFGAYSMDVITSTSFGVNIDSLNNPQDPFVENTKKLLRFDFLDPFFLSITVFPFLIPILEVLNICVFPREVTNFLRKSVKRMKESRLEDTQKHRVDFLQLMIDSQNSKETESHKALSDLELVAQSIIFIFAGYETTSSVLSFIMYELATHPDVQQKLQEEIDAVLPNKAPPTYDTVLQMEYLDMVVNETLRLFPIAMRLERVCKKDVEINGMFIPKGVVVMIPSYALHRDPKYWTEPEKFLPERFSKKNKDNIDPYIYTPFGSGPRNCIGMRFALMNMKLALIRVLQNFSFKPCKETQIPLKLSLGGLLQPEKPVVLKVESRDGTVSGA

Compound: CNC(=O)[C@@H]1CCCN1S(=O)(=O)c1ccc(Cl)c(COc2cccc3c(-c4cncn4C)cc(C(C)C)nc23)c1Cl
- Activity (Mus musculus [1]): 100%
- Activity (Mus musculus [2]): Dose-dependent effect
- Activity [3]: -27%
- inhibition at 1 µM (CYP3A4): 99%
- Cmax [4]: 27500 ng/mL
- Ratio [5]: 8.3
- Activity [6]: -16%
